Data published in ChEMBL document CHEMBL2311424, “Inhibitors of human immunodeficiency virus type 1 (HIV-1) attachment 13. Synthesis and profiling of a novel amminium prodrug of the HIV-1 attachment inhibitor BMS-585248” (J Med Chem, 2013).
Each block holds one compound with its values, some of them ahead of it.

Key:
[1] = Permeability across human Caco2 cells; type: ADME, cell-based; conditions: Caco-2, read-out: permeability
Hepatocyte = assay: Prodrug activation in rat hepatocytes assessed as BMS-585248 formation; type: cell-based
Summary of the method: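 In-house isolated rat hepatocytes incubated with prodrug (10 μM final) for 2 h at 37 °C in humidified 95/5% air/CO2; aliquots quenched in ice-cold acetonitrile, centrifuged, prodrug and parent quantified by LC/MS/MS.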

[2] = Volume of distribution in beagle dog at 1 mg/kg, iv; type: ADME, organism-based, Canis lupus familiaris; set-up: dose 1 mg/kg, route intravenous; conditions: in vivo
Canis familiaris = assay: AUC in beagle dog assessed as BMS-585248 level at 5 mg/kg, po; type: ADME, organism-based, Canis lupus familiaris, Plasma; set-up: dose 5 mg/kg, route oral; conditions: in vivo
[3] = AUC in beagle dog at 5 mg/kg, po; type: ADME, organism-based, Canis lupus familiaris; set-up: dose 5 mg/kg, route oral; conditions: plasma
[4] = Clearance in beagle dog at 1 mg/kg, iv; type: ADME, organism-based, Canis lupus familiaris; set-up: dose 1 mg/kg, route intravenous; conditions: in vivo
Liver microsomes = assay: Prodrug activation in rat liver microsomes assessed as BMS-585248 formation; set-up: species or system Microsome
Summary of the method: (§1)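 Rat liver cytosol (2 mg/mL) or microsomes (1 mg/mL) incubated with prodrug (10 μM final) and 1 mM NADPH up to 2 h at 37 °C, shaking; anaerobic runs used nitrogen-purged 0.1 M phosphate buffer with 10 mM MgCl2 under humidified nitrogen for 60 min. Acetonitrile quench, LC/MS/MS of prodrug and parent.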

Blood = assay: Prodrug activation in rat blood assessed as BMS-585248 formation; type: tissue-based
Summary of the method: (§2)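 Prodrug at 10 μM final incubated 60 min at 37 °C in Tris-HCl buffer pH 7.4, rat blood or rat plasma, aerobic. Aliquots quenched with equal volume ice-cold acetonitrile, centrifuged, supernatant analysed by LC/MS/MS for prodrug and parent.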

[5] = Half life in beagle dog at 1 mg/kg, iv; type: ADME, organism-based, Canis lupus familiaris; set-up: dose 1 mg/kg, route intravenous; conditions: in vivo
[6] = Cmax in beagle dog at 5 mg/kg, po; type: ADME, organism-based, Canis lupus familiaris; set-up: dose 5 mg/kg, route oral; conditions: in vivo
[7] = Aqueous solubility of the compound; type: physicochemical
Liver = assay: Prodrug activation in rat liver cytosol assessed as BMS-585248 formation; type: tissue-based; summary of the method: as §1
[8] = Prodrug activation in Tris-HCl buffer assessed as BMS-585248 formation at pH 7.4; summary of the method: as §2
[9] = system: Human immunodeficiency virus 1; assay: Antiviral activity against HIV1; type: functional, organism-based
Plasma = assay: Prodrug activation in rat plasma assessed as BMS-585248 formation; type: cell-free; summary of the method: as §2
Rattus norvegicus [10] = assay: Total AUC in Sprague-Dawley rat assessed as BMS-585248 level at 5 mg/kg, po; type: ADME, organism-based; set-up: dose 5 mg/kg, route oral, time AUCmax; conditions: in vivo
Summary of the method: (§3)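 Oral dose escalation in male rats, groups of three, dosed by gavage from solutions in water with 0.5% methylcellulose: prodrug trifluoroacetate salt at 5, 25 and 200 mg/kg; parent at 15, 75 and 200 mg/kg. Plasma analysed by LC/MS/MS; noncompartmental PK.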

[11] = Cmax in Sprague-Dawley rat at 5 mg/kg, po after 6 hrs; type: ADME, organism-based; set-up: dose 5 mg/kg, route oral; conditions: in vivo
Rattus norvegicus [12] = assay: Cmax in Sprague-Dawley rat assessed as BMS-585248 level at 25 mg/kg, po; type: ADME, organism-based; set-up: dose 25 mg/kg, route oral; conditions: in vivo; summary of the method: as §3
[13] = Drug excretion in bile duct cannulated Sprague-Dawley rat urine at 1 mg/kg, iv up to 2 hrs; type: ADME, organism-based; set-up: dose 1 mg/kg, route intravenous; conditions: read-out: Drug excretion
Summary of the method: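 Bile duct/jugular vein cannulated male rats (n = 3) given prodrug 1 mg/kg IV; plasma, bile and urine collected up to 6 h. Biotransformation profiled by UPLC on C18 at 40 °C with gradient elution, positive electrospray full-scan MS and data-dependent MS/MS; relative percentages of prodrug, N-acetyl conjugate and parent reported.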

[14] = Cmax in dual cannulated portal vein Sprague-Dawley rat at 5 mg/kg, po; type: ADME, organism-based; set-up: dose 5 mg/kg, route oral
[15] = AUC in Sprague-Dawley rat at 5 mg/kg, po; type: ADME, organism-based; set-up: dose 5 mg/kg, route oral; conditions: plasma
Summary of the method: (§4)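 Male rats, groups of three; prodrug trifluoroacetate salt given by IV bolus (1 mg/kg) or oral gavage (5 mg/kg) after overnight fast, both from a 1 mg/mL solution in PEG-400/ethanol 90/10 v/v. Plasma sampled up to 24 h, stored at −20 °C, parent and prodrug quantified by LC/MS/MS; noncompartmental analysis.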

Rattus norvegicus [16] = assay: Prodrug conversion in Sprague-Dawley rat assessed as BMS-585248 level at 1 mg/kg, iv after 5 mins; type: ADME, organism-based; set-up: dose 1 mg/kg, route intravenous; conditions: in vivo; summary of the method: as §4
[17] = AUC in dual cannulated portal vein Sprague-Dawley rat at 5 mg/kg, po; type: ADME, organism-based; set-up: dose 5 mg/kg, route oral; conditions: plasma
Rattus norvegicus [18] = assay: Cmax in Sprague-Dawley rat assessed as BMS-585248 level at 200 mg/kg, po; type: ADME, organism-based; set-up: dose 200 mg/kg, route oral; conditions: in vivo; summary of the method: as §3
Rattus norvegicus [19] = assay: AUC in Sprague-Dawley rat assessed as BMS-585248 level at 5 mg/kg, po; type: ADME, organism-based, Plasma; set-up: dose 5 mg/kg, route oral; conditions: in vivo; summary of the method: as §4
[20] = Half life in Sprague-Dawley rat at 1 mg/kg, iv; type: ADME, organism-based; set-up: dose 1 mg/kg, route intravenous; conditions: in vivo; summary of the method: as §4
Rattus norvegicus [21] = assay: AUClast in bacitracin, neomycin sulfate and tetracycline treated Sprague-Dawley rat assessed as BMS-585248 level at 5 mg/kg, po; type: ADME, organism-based, Plasma; set-up: dose 5 mg/kg, route oral, time 0 - last; conditions: in vivo
Summary of the method: (§5)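 Male rats (n = 3 per group) pretreated 2 days with saline or an antibiotic mix (bacitracin 400 mg/kg BID, neomycin sulfate 400 mg/kg BID, tetracycline 200 mg/kg), then given prodrug 5 mg/kg orally. Plasma to 24 h, stored −20 °C, LC/MS/MS quantitation of prodrug and parent.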

Rattus norvegicus [22] = assay: AUC in Sprague-Dawley rat assessed as BMS-585248 level at 1 mg/kg, iv; type: ADME, organism-based, Plasma; set-up: dose 1 mg/kg, route intravenous; conditions: in vivo; summary of the method: as §4
Rattus norvegicus [23] = assay: Cmax in dual cannulated portal vein Sprague-Dawley rat assessed as BMS-585248 level at 5 mg/kg, po; type: ADME, organism-based; set-up: dose 5 mg/kg, route oral; conditions: in vivo
Rattus norvegicus [24] = assay: AUC in dual cannulated portal vein Sprague-Dawley rat assessed as BMS-585248 level at 5 mg/kg, po; type: ADME, organism-based, Plasma; set-up: dose 5 mg/kg, route oral; conditions: in vivo
Rattus norvegicus [25] = assay: Cmax in Sprague-Dawley rat assessed as BMS-585248 level at 5 mg/kg, po; type: ADME, organism-based; set-up: dose 5 mg/kg, route oral; conditions: in vivo; summary of the method: as §3
Rattus norvegicus [26] = assay: AUClast in Sprague-Dawley rat assessed as BMS-585248 level at 5 mg/kg, po; type: ADME, organism-based, Plasma; set-up: time 0 - last, dose 5 mg/kg, route oral; conditions: in vivo; summary of the method: as §5
[27] = Clearance in Sprague-Dawley rat at 1 mg/kg, iv; type: ADME, organism-based; set-up: dose 1 mg/kg, route intravenous; conditions: in vivo; summary of the method: as §4
[28] = AUC in Sprague-Dawley rat at 1 mg/kg, iv; type: ADME, organism-based; set-up: dose 1 mg/kg, route intravenous; conditions: plasma; summary of the method: as §4
Rattus norvegicus [29] = assay: Total AUC in Sprague-Dawley rat assessed as BMS-585248 level at 25 mg/kg, po; type: ADME, organism-based; set-up: time AUCmax, dose 25 mg/kg, route oral; conditions: in vivo; summary of the method: as §3
Rattus norvegicus [30] = assay: Total AUC in Sprague-Dawley rat assessed as BMS-585248 level at 200 mg/kg, po; type: ADME, organism-based; set-up: time AUCmax, dose 200 mg/kg, route oral; conditions: in vivo; summary of the method: as §3
Rattus norvegicus [31] = assay: Cmax in bacitracin, neomycin sulfate and tetracycline treated Sprague-Dawley rat assessed as BMS-585248 level at 5 mg/kg, po; type: ADME, organism-based; set-up: dose 5 mg/kg, route oral; conditions: in vivo; summary of the method: as §5
[32] = Volume of distribution in Sprague-Dawley rat at 1 mg/kg, iv; type: ADME, organism-based; set-up: dose 1 mg/kg, route intravenous; conditions: in vivo; summary of the method: as §4
Rattus norvegicus [33] = assay: Cmax in Sprague-Dawley rat assessed as BMS-585248 level at 5 mg/kg, po after 6 hrs; type: ADME, organism-based; set-up: dose 5 mg/kg, route oral; conditions: in vivo
[34] = AUClast in Sprague-Dawley rat at 5 mg/kg, po; type: ADME, organism-based; set-up: time 0 - last, dose 5 mg/kg, route oral; conditions: plasma; summary of the method: as §5
[35] = Total AUC in Sprague-Dawley rat at 200 mg/kg, po; type: ADME, organism-based; set-up: time AUCmax, dose 200 mg/kg, route oral; conditions: in vivo; summary of the method: as §3
[36] = Cmax in Sprague-Dawley rat at 200 mg/kg, po; type: ADME, organism-based; set-up: dose 200 mg/kg, route oral; conditions: in vivo; summary of the method: as §3
[37] = Cmax in Sprague-Dawley rat at 15 mg/kg, po; conditions: in vivo
Rattus norvegicus [38] = assay: Cmax in bacitracin, neomycin sulfate and tetracycline treated Sprague-Dawley rat at 5 mg/kg, po; type: ADME, organism-based; set-up: dose 5 mg/kg, route oral; conditions: in vivo; summary of the method: as §5
[39] = Total AUC in Sprague-Dawley rat at 75 mg/kg, po; type: ADME, organism-based; set-up: time AUCmax, dose 75 mg/kg, route oral; conditions: in vivo; summary of the method: as §3
[40] = Cmax in Sprague-Dawley rat at 75 mg/kg, po; type: ADME, organism-based; set-up: dose 75 mg/kg, route oral; conditions: in vivo; summary of the method: as §3
[41] = AUClast in bacitracin, neomycin sulfate and tetracycline treated Sprague-Dawley rat at 5 mg/kg, po; type: ADME, organism-based; set-up: time 0 - last, dose 5 mg/kg, route oral; conditions: plasma; summary of the method: as §5
[42] = Total AUC in Sprague-Dawley rat at 15 mg/kg, po; conditions: in vivo

- Papp [1]: 1.5 ×10⁻⁶ cm/s
- Drug metabolism (Hepatocyte): Not Active
- Vd [2]: 0.3 L/kg
- AUC (Canis familiaris): 8.064 µM·h
- AUC [3]: 0.217 µM·h
- clearance [4]: 13.8 mL/min/kg
- Drug metabolism (Liver microsomes): Not Active
- Drug metabolism (Blood): Not Active
- half-life [5]: 54 min
- Cmax [6]: 139 nM
- solubility [7]: 1760 µg/mL
- Drug metabolism (Liver): Not Active
- Drug metabolism [8]: Not Active
- EC50 [9]: 1.76 nM
- Drug metabolism (Plasma): Not Active
SMILES: N[n+]1ccn(-c2ncc(F)c3c(C(=O)C(=O)N4CCN(C(=O)c5ccccc5)CC4)c[nH]c23)n1.[Cl-]

- AUC (Rattus norvegicus [10]): 8 µM·h
- Cmax [11]: 23 nM
- Cmax (Rattus norvegicus [12]): 12000 nM
- dose excreted at 2 h [13]: 80%
- Cmax [14]: 74 nM
- AUC [15]: 0.0208 µM·h
- Drug metabolism (Rattus norvegicus [16]): Active
- AUC [17]: 0.035 µM·h
- Cmax (Rattus norvegicus [18]): 77000 nM
- AUC (Rattus norvegicus [19]): 28.098 µM·h
- half-life [20]: 18 min
- AUClast (Rattus norvegicus [21]): 0.148 µM·h
- AUC (Rattus norvegicus [22]): 3.22 µM·h
- Cmax (Rattus norvegicus [23]): 2140 nM
- AUC (Rattus norvegicus [24]): 23.873 µM·h
- Cmax (Rattus norvegicus [25]): 1300 nM
- AUClast (Rattus norvegicus [26]): 0.112 µM·h
- clearance [27]: 23 mL/min/kg
- AUC [28]: 1.55 µM·h
- AUC (Rattus norvegicus [29]): 72 µM·h
- AUC (Rattus norvegicus [30]): 996 µM·h
- Cmax (Rattus norvegicus [31]): 79 nM
- Vd [32]: 0.29 L/kg
- Cmax (Rattus norvegicus [33]): 3120 nM
SMILES: N[n+]1ccn(-c2ncc(F)c3c(C(=O)C(=O)N4CCN(C(=O)c5ccccc5)CC4)c[nH]c23)n1.O=C([O-])C(F)(F)F

- dose excreted at 2 h [13]: 16.5%
SMILES: CC(=O)N[n+]1ccn(-c2ncc(F)c3c(C(=O)C(=O)N4CCN(C(=O)c5ccccc5)CC4)c[nH]c23)n1

- AUC(0-t) [34]: 47.5 µM·h
- dose excreted at 2 h [13]: 3.5%
- AUC [35]: 145 µM·h
- Cmax [36]: 11000 nM
- Cmax [37]: 6600 nM
- Cmax (Rattus norvegicus [38]): 18 nM
- AUC [39]: 115 µM·h
- Cmax [40]: 8400 nM
- EC50 [9]: 0.06 nM
- AUC(0-t) [41]: 13.8 µM·h
- AUC [42]: 42 µM·h
SMILES: O=C(C(=O)N1CCN(C(=O)c2ccccc2)CC1)c1c[nH]c2c(-n3ccnn3)ncc(F)c12
